# Compound activity as filed in PubChem.
# Rows were chosen to be rich in hits. Some 2.2% of all compounds tested hit in one or more screens of this group.
# PPC-1+TRAIL kill: compounds killing PPC-1 cancer cells with TRAIL present, primary screen, TRAIL potentiator project, ATPLite luminescence, uHTS; PPC-1 cells + TRAIL, ATPLite viability luminescence; cell killing (% activity), % at 4 µM or 5 µM; hit rate 0.41% among 220,000; AID 1443, 2008;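 active = cell killing above 50% in the first pass at 4 µM, then a duplicate retest at 5 µM averaging 50% or more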;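 note: plate controls were cells with TRAIL plus DMSO for no effect and medium-only wells lacking cells for full effect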
# PKD1 inh: inhibitors of human PKD1 kinase, biochemical, fluorescence polarization | Serine/threonine-protein kinase D1 (Homo sapiens), Q15139 | PKD1 kinase fluorescence polarization assay | inhibition, % (test concentration not listed) | hit rate 0.056% among 200,000 | AID 797, 2007; in the data active = inhibition above about 50%
# FLuc act counter: FLuc activators, initial screening, artefact control for FLuc-dependent activation tests, biochemical, ATPlite luminescence; Luciferin 4-monooxygenase (Photinus pyralis), P08659; ATPlite luciferase biochemical, 10 min; 0 = ATP-free wells, 1 = DMSO control; activation factor at 10 µM; 200,000 tested, under 10 active;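 active = luciferase activation factor, scaled between plate controls, of at least 2 with compound at 10 µM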
# Target sequence (P08659 whole entry, looked up): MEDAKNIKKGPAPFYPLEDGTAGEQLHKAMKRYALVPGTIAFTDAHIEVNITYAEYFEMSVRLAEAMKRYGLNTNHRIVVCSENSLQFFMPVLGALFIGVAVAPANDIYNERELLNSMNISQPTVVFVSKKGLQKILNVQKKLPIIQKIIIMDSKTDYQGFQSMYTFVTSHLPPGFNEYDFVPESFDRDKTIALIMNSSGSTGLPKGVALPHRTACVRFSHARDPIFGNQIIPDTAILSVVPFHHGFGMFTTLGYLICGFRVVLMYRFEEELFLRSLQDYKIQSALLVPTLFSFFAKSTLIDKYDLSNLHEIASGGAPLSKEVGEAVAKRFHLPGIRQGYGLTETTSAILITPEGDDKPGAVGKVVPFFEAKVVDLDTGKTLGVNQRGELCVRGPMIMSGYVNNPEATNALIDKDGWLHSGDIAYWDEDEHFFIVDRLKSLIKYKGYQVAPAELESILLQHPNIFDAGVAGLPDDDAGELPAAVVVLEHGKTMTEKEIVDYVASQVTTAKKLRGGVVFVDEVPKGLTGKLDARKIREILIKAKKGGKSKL
#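 Assay system: Luciferase/luciferin detection reagent, cell-free biochemical luciferase assay / Read-out: luciferase activation / Benchmarks: No-ATP low control, compound-free enzyme-plus-ATP high control / Medium: PBS buffer for ATP / Detection: luminescence measurement of luciferase light output / Schedule: 10 min at ambient temperature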
# Wee1 stabilizer: Wee1 degradation inhibitors, primary screen, cell-based, HeLa, Wee1K328M-luciferase, luminescence | Wee1-like protein kinase (Homo sapiens), P30291 | HeLa Luc-Wee1K328M stability; 100% = proteasome inhibitor MG132 effect | reporter increase, % at 5 µM | hit rate 1.2% among 220,000 | AID 1321, 2008;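 active = activation above the mean of all tested compounds plus 3 SD, set per screening run, cut at about 8.8% in these data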;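 note: cells exposed to compound for 20 h before luminescence read; 0% = DMSO alone and 100% = MG132 at 30 µM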
# FLuc inh counter: firefly luciferase enzyme inhibitors, primary screen, artefact control for luciferase-based inhibitor screens, biochemical, luminescence, ATPLite. inhibition, % at 10 µM. Luciferin 4-monooxygenase (Photinus pyralis), P08659. 10 min. hit rate 1.5% among 200,000;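 active = inhibition above about 50% when tested at 10 µM, limit read from the data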
# C8 TRAIL sens: viability loss with TRAIL in NB7+C8 cells, primary screen, TRAIL sensitizer project, cell-based, ATPlite luminescence; inhibition (viability loss, TRAIL sensitization), % at 10 µM; hit rate 1% among 360,000; AID 624354, 2012;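 active = compounds causing at least 50% loss of cell viability in the single-dose screen, relative to plate controls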
# The depositor's hits bear a star; . = no result given.
SMILES,PPC-1+TRAIL kill,PKD1 inh,FLuc act counter,Wee1 stabilizer,FLuc inh counter,C8 TRAIL sens
COc1ccc(/C(N)=N/OC(=O)c2cccc([N+](=O)[O-])c2C)cc1,13,1,1,0,1,65*
CC(=O)c1cc2c(C)cc(=O)oc2cc1O,11,-2,1.1,-1,-5,-8
Cc1cc(C(=O)NNC(=O)/C=C/c2ccco2)c(C)o1,.,.,.,.,.,-2
COCc1cc(CN(C)C(=O)C2CCC(=O)N(Cc3cccc(OC)c3)C2)[nH]n1 (configuration not stated),.,.,.,.,.,-3
CC(OC(=O)c1nc(Cl)ccc1Cl)C(=O)Nc1ccccc1F (configuration not stated),.,.,.,.,.,-5
O=C(/C=C/N1CCOCC1)c1coc2ccccc12,17,8,0.5,-3,54*,23
Cc1cc(NC(=O)c2cccc(Oc3ccccc3)c2)n[nH]1,42,-8,0.3,3,71*,39
Nc1nc(N)c2cc(Sc3cccc(C(F)(F)F)c3)ccc2n1,.,.,.,.,.,72.8*
Cc1cc2nc3ccc(N(C)C)cc3nc2cc1N,.,.,.,.,.,51.5*
CCCCCn1c(SCCc2ccccc2)nc2c1c(=O)[nH]c(=O)n2C,20,-4,1,0,-4,-7
COc1ccc(Cc2nnc(NS(=O)(=O)c3ccc(Cl)cc3)s2)cc1OC,19,3,1,6,-1,-13
Cc1nc(-c2ccc(NC(=O)CC(C)C)cc2)cs1,27,-2,0.3,4,68*,53*
CC(C)(C)OC(=O)NCc1ccc(NC(=O)c2nc[nH]c2C(=O)NCCNC(=O)c2[nH]cnc2C(=O)Nc2ccc(CNC(=O)OC(C)(C)C)cc2)cc1,.,.,.,.,.,88.2*
COc1cccc(NC(=O)c2nc(SC)ncc2Cl)c1,.,.,.,.,.,-7
O=C(Nc1ccc(NC(=O)C2CC2)cn1)c1ccccc1,.,.,.,.,.,50*
Cc1ccc(CNS(=O)(=O)c2ccc3c(c2)n(C)c(=O)c(=O)n3C)cc1,18,4,1,10*,-2,2
Cc1nc(-c2ccc([N+](=O)[O-])cc2)nc2[nH]ccc(=O)c12,.,.,.,.,.,0
CN1C(=O)/C(=C/c2ccc3c(c2)OCO3)N=C1c1ccccc1,29,-5,0.4,2,62*,-3
COc1ccccc1C(=O)O/N=C(\N)c1ccccn1,34,.,.,9.1*,.,26
O=C(NC(=O)c1ccccc1Cl)Nc1ccc(-c2cnco2)cc1,-10,.,.,10.0*,.,-8
Cc1cccc(NC(=S)NC(C)C(c2cccs2)N2CCN(C)CC2)c1C (configuration not stated),-9,.,.,-2,.,1
O=c1[nH]cnc2c1nc(NCc1ccccc1)n2C1O[C@@H](CO)[C@H](O)[C@@H]1O (some centres not stated),.,.,.,.,.,1
CCC(C(=O)NC1CCCCC1)n1c(SCc2cccc(C)c2)nc2ccncc21 (configuration not stated),-1,2,0.3,-1,68*,45
CC(=O)Nc1sc(C)c(C)c1C(=O)OCC(=O)N(CC(C)C)c1c(N)n(Cc2ccccc2)c(=O)[nH]c1=O,.,.,.,.,.,94.7*
CCC(C(=O)NC1CCCCC1)n1c(SCc2cccc(F)c2)nc2ccncc21 (configuration not stated),2,-6,1,2,-2,4
SMILES,PPC-1+TRAIL kill,PKD1 inh,FLuc act counter,Wee1 stabilizer,FLuc inh counter,C8 TRAIL sens
COC(=O)c1ccc(/C=C(\C#N)c2nc3ccccc3s2)cc1,-5,-4,0.9,-3,9,26
O=C(CN1C(=O)NC2(CCOc3ccccc32)C1=O)c1ccc(F)c(F)c1 (configuration not stated),.,.,.,.,.,-20
O=C(Nc1ccc(NC(=O)c2ccco2)nc1)c1cccnc1,30,-3,0.4,3,62*,20
O=CN1N=C(c2ccccc2)CC1c1ccccc1[N+](=O)[O-] (configuration not stated),-16,-9,1,0,-2,-17
O=C1/C(=C\c2ccncc2)CCc2ccccc21,.,.,.,.,.,20
CSc1nc2ccc3nc(NC(=O)c4ccc(C)cc4)sc3c2s1,8,-5,1,5,-4,19
Cc1ccc(C(=O)Nc2nnc(C3CCCCC3)s2)o1,30,1,0.5,2,52*,34
CCCCCCCCn1c2c(c(=N)c3ccccc31)CCC2,.,-3,1,1,-5,39
C/C(=N\NC(=O)c1cccc(O)c1)c1cccc(NC(=O)c2ccc(F)cc2)c1,.,.,.,.,.,56.9*
CCCCCCCCCCCCCCCC[N+](C)(C)CCN(Cc1ccc(OC)cc1)c1ncccn1,.,.,.,.,.,53.4*
COC1=C(C)C(=O)C2=C(C1=O)C1C3CC4=C(C(=O)C(OC)=C(C)C4=O)C(CNC(=O)C(C)=O)N3C(C#N)C(C2)N1C (configuration not stated),.,.,.,.,.,85.7*
Cc1nnc(SCC(C)C)[nH]c1=O,0,10,1,9.4*,0,-23
O=S(=O)(c1ccc(-c2n[nH]c(=S)o2)cc1)N1CCCC1,.,.,.,.,.,-6
Cc1cc(NCCCN2CCOCC2)n2ncc(-c3ccccc3)c2n1,21,-25,0.8,11*,15,22
CCC/C(=N\NC(=O)c1ccco1)c1ccc(Cl)s1,.,.,.,.,.,5
COc1cc(OC)nc(Nc2nc(C(N)Cc3ccc(C(F)(F)F)cc3)cs2)n1 (configuration not stated),.,.,.,.,.,79.8*
O=C(Nc1ccc(NC(=O)c2ccccc2F)cn1)c1ccco1,.,.,.,.,.,54*
CCN(CC)S(=O)(=O)c1cc(NC(=O)CNc2cccc(S(=O)(=O)N3CCOCC3)c2)ccc1C,.,.,.,.,.,25
CCOc1ccccc1C=C1CCc2ccccc2C1=O,.,.,.,.,.,4
COc1ccccc1OCc1nn[nH]n1,.,.,.,.,.,-3
COc1ccc(/C=C(\C#N)C(=O)NCC(c2ccc(F)cc2)N2CCOCC2)cc1 (configuration not stated),10,.,.,0,.,1
O=C(COc1coc(CN2CCN(Cc3ccccc3)CC2)cc1=O)Nc1ccccc1,.,.,.,.,.,7
CCN(Cc1ccccc1)c1ccc(/C=C(\C#N)c2ccccn2)cc1,28,0,0.8,1,21,8
Cc1ccsc1C(=O)N1CCN(C(=O)c2ccco2)CC1,.,.,.,.,.,4
